Numbered stars: 1 amine (or outer) side, 2 acyl side, 3 side chain; on linkers, the order of the positions; unused ones are H or OH. Bridge positions count the residues as written; N and C are the ends. Square brackets hold non-standard residues; d marks the D form. Peptide text beside a SMILES is read from it. * marks the point of attachment. Tic(7-O(CH2)6CO) = O=C([C@@H]1Cc2ccc(OCCCCCCC(=O)[*:3])cc2CN1[*:1])[*:2]; X1 = CCCC(N[*:1])C(=O)C(=O)[*:2]; Chg = N[C@H](C(=O)O)C1CCCCC1; Phg = N[C@H](C(=O)O)c1ccccc1; OtBu = CC(C)(C)O*
Assays:
[1] = target: NS3 (Hepatitis C virus, UniProt A3EZJ3); test: Inhibition of HCV NS3 protease; design: species or system Hepacivirus hominis
In short: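 Continuous spectrophotometric assay with NS4A-tethered single-chain NS3 serine protease, following cleavage of chromogenic ester substrates. Inhibition constants (Ki*) were determined. Compounds were tested as a mixture of two P1 diastereomers because pure P1 isomers racemized extensively under the assay conditions.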

[2] = AUC in rat administered sc; type: ADME, organism-based; conditions: plasma
[3] = AUC in rat administered po; type: ADME, organism-based; conditions: plasma
[4] = Oral bioavailability in rat; type: ADME, organism-based; conditions: in vivo

NS3, sequence (A3EZJ3 whole entry): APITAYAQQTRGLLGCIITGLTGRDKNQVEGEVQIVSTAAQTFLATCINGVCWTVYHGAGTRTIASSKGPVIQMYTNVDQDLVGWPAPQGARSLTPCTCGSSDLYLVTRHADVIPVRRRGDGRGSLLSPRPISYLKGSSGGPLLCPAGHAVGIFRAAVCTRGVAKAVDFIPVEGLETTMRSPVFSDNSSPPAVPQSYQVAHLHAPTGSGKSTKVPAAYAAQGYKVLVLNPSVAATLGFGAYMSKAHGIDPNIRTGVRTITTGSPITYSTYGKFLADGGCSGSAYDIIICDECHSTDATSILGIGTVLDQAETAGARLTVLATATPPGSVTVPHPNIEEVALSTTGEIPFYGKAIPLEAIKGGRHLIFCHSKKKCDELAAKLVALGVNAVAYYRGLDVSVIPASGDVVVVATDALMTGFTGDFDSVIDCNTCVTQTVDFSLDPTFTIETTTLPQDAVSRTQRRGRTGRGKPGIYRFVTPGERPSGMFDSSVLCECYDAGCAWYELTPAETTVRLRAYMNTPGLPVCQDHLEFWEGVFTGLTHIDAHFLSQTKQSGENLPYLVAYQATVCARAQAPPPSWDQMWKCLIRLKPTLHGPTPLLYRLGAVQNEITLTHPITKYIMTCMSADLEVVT

Question: With `CCCC(NC(=O)[C@@H]1Cc2ccc3cc2CN1C(=O)[C@H](C1CCCCC1)NC(=O)CCCCCCO3)C(=O)C(=O)NCC(=O)NCc1ccccc1` (stereo not given in full) as the molecule, how does the Ki [1] read?
Answer: 2000 nM

Question: With `CCCC(NC(=O)[C@@H]1Cc2ccc3cc2CN1C(=O)[C@H](C1CCCCC1)NC(=O)CCCCCCO3)C(=O)C(=O)NCC(=O)OCc1ccccc1` (stereo not given in full) as the molecule, how does the Ki [1] read?
Answer: 1700 nM

Question: Which Ki [1] does the source give for `CCCC(NC(=O)[C@@H]1Cc2ccc3cc2CN1C(=O)[C@H](C1CCCCC1)NC(=O)CCCCCCO3)C(=O)C(N)=O` (stereo not given in full) here?
Answer: 2100 nM

Question: For `CCCC(NC(=O)[C@@H]1Cc2ccc3cc2CN1C(=O)[C@H](C1CCCCC1)NC(=O)CCCCCCO3)C(=O)C(=O)NCC(=O)O` (stereo not given in full), which Ki [1] is on record?
Answer: 3000 nM

Question: Which results are given for `CCCC(NC(=O)[C@@H]1Cc2ccc3cc2CN1C(=O)[C@H](C1CCCCC1)NC(=O)CCCCCCO3)C(=O)C(=O)NCC(=O)N[C@H](C(=O)N(C)C)c1ccccc1` (stereo not given in full) ([Chg][Tic(7-O(CH2)6CO)][X1]G[Phg]-NMe2; lactam N-2)?
Answer: AUC [2]: 5.5 µM·h; Ki [1]: 21 nM; AUC [3]: 0.27 µM·h; bioavailability [4]: < 10%

Question: Which Ki [1] does the source give for `CCCC(NC(=O)[C@@H]1Cc2ccc3cc2CN1C(=O)[C@H](C1CCCCC1)NC(=O)CCCCCCO3)C(=O)C(=O)NCC(=O)N[C@H](C(=O)O)c1ccccc1` (stereo not given in full) ([Chg][Tic(7-O(CH2)6CO)][X1]G[Phg]-OH; lactam N-2) here?
Answer: 15 nM

Question: For `CCCC(NC(=O)[C@@H]1Cc2ccc3cc2CN1C(=O)[C@H](C1CCCCC1)NC(=O)CCCCCCO3)C(=O)C(=O)NCC(=O)N[C@H](C(=O)OC(C)(C)C)c1ccccc1` (stereo not given in full) ([Chg][Tic(7-O(CH2)6CO)][X1]G[Phg]-OtBu; lactam N-2), which Ki [1] is on record?
Answer: 260 nM
